Data on 72 molecules can be found in ChEMBL document CHEMBL4513216, “Probing the Open Global Health Chemical Diversity Library for Multistage-Active Starting Points for Next-Generation Antimalarials” (ACS Infect Dis, 2020).

This series is described as follows: Toxicity liver stage against HepG2, at 10uM. The settings on record: human, HepG2-A16-CD81EGFP cells; read-out: INHIBITION
Also noted: test concentration 10 uM, cell line HepG2-A16-CD81EGFP. The class given is cell-based. A digest of the protocol:
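Uninfected HepG2-A16-CD81EGFP cells, 3 × 10^3 per well, 1536-well, plated on prespotted compound at 10 μM final, parasite-free screening media added to match infected plates; puromycin 10 μM positive, DMSO 0.5% negative; run in parallel with 48 h PbLuc assay at 37 °C, 5% CO2; viability by CellTiter-Glo luminescence, normalized to controls.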
Take `CCOC(=O)Cc1csc(NC(=O)c2cc(=O)c(OC)c[nH]2)n1`: the cytotoxicity at 10 µM is -43.8%.

In the case of `Cc1ncsc1CCC(=O)NCc1csc(N(C)C)n1`, the cytotoxicity at 10 µM is 1.31%.

As to `O=S(=O)(NCc1ccc(S(=O)(=O)N2CCCC2)s1)c1cc(Cl)ccc1Cl`, the cytotoxicity at 10 µM is -43.4%.

Consider `CC1CCC(NS(=O)(=O)CC(=O)Nc2ccc(N3CCCC3)cn2)CC1` (configuration not stated), for which the cytotoxicity at 10 µM came to 1.54%.

Regarding `CCCn1cc(S(=O)(=O)N[C@H]2CN(CC(N)=O)C[C@@H]2C2CC2)cn1`, the cytotoxicity at 10 µM was -11.7%.

Take `O=C(NCc1ccco1)Nc1cccc(S(=O)(=O)C(F)F)c1`: the cytotoxicity at 10 µM is -54.8%.

As to `c1ccc(O[C@H]2CO[C@@]3(CCCN(Cc4nccs4)C3)C2)nc1`, the cytotoxicity at 10 µM was -71.3%.

As to `COCCC(=O)N1CCN(C)c2ncccc2C1`, the cytotoxicity at 10 µM was -8.28%.

Consider `CC(C)(O)C1CCCN(C(=O)Nc2nc(-c3ccccc3)ns2)C1` (configuration not stated), for which the cytotoxicity at 10 µM was -137%.

`O=C(C1CCOCC1)N1CCC2(CCN(Cc3nccs3)CC2)CC1`: the cytotoxicity at 10 µM was -83.1%.

As to `Cc1ccn2c(=O)cc(CSCC(=O)Nc3nnc(C(C)C)s3)nc2c1`, the cytotoxicity at 10 µM is -8.93%.

On to `Cc1cc(F)ccc1CN1CCC(O)(CN2CCCCC2)C1` (configuration not stated), for which the cytotoxicity at 10 µM came out at 14.8%.

Take `COCCN(Cc1cccs1)C(=O)c1ccc(=O)n(C)c1`: the cytotoxicity at 10 µM is -4.78%.

With `COc1ccc(CN2CCO[C@H]3CN(C(C)=O)CC[C@H]3C2=O)cc1`, the cytotoxicity at 10 µM was -138%.

Regarding `CN1CCCC(Cc2cncc(C(=O)NC3CC3)c2)C1` (configuration not stated), the cytotoxicity at 10 µM is -25.6%.

In the case of `Cc1noc(C2CCCN(C(=O)CCCNc3ncccn3)C2)n1` (configuration not stated), the cytotoxicity at 10 µM is -3.92%.

As for `Cc1nn(C)cc1Cn1c(=O)c(C)nc2ccccc21`, the cytotoxicity at 10 µM was -1.21%.

Regarding `CN(Cc1ccco1)[C@@H]1CN(CC2CCOCC2)C[C@@H]2CCCO[C@@H]21`, the cytotoxicity at 10 µM is -71.1%.

Regarding `CNC(=O)C1(CCCc2cccnc2)CCCCN1` (configuration not stated), the cytotoxicity at 10 µM turned out to be 2.34%.

`CC(CO)(NC(=O)NCc1ccc(Br)s1)C1CC1` (configuration not stated): the cytotoxicity at 10 µM is 4.68%.

In the case of `c1sc(C2CCCC2)nc1CN1CCn2c(nnc2C2CC2)C1`, the cytotoxicity at 10 µM is -1.62%.

In the case of `CCS(=O)(=O)NCC(=O)NC1(C)CCc2ccccc2C1` (configuration not stated), the cytotoxicity at 10 µM stood at 2.22%.

Consider `c1ccc(OCC2CC3(CCN(c4ncccn4)CC3)CO2)nc1` (configuration not stated), for which the cytotoxicity at 10 µM amounted to 0.485%.

On to `CCOCC1CN(C(=O)Cc2ccccn2)Cc2cnn(CC)c21` (configuration not stated), for which the cytotoxicity at 10 µM was -68.9%.

Take `CCc1nsc(N2CCn3c(nnc3-c3ccccc3)C2)n1`: the cytotoxicity at 10 µM is 3.67%.

Turning to `CN(C)C1CCN(C(=O)CCc2cc(Br)cs2)CC1`, the cytotoxicity at 10 µM was -18%.

On to `Cc1ccc(C(C(=O)O)N(C)CCCN2CCOCC2)c(C)c1` (configuration not stated), for which the cytotoxicity at 10 µM amounted to 0.129%.

As to `COc1ccccc1CCNC(=O)N1CCC(n2cncn2)CC1`, the cytotoxicity at 10 µM turned out to be 0.428%.

With `O=C(c1cccc(S(=O)(=O)NCCc2nccs2)c1)N1CCOCC1`, the cytotoxicity at 10 µM was -4.19%.

In the case of `CC(C(=O)N1CCCN(c2ncccc2C#N)CC1)n1cccn1` (configuration not stated), the cytotoxicity at 10 µM was -4.3%.

As to `O=C(CCn1cccn1)NS(=O)(=O)N1CCCc2ccccc21`, the cytotoxicity at 10 µM turned out to be 5.65%.

As for `Cc1cc(C(=O)NCc2ccnc(OCC(F)(F)F)c2)no1`, the cytotoxicity at 10 µM is -7.98%.

Turning to `O=C(NCc1ccncc1)c1ccc(Cl)cc1F`, the cytotoxicity at 10 µM was determined as 0.55%.

In the case of `COc1cccc(CN2CCC3(CC2)CCN(c2ncccn2)C3)c1`, the cytotoxicity at 10 µM is -7.46%.

`CN1CC[C@H]2[C@H](C[C@@H](CN3CCCC3)N2c2nccs2)C1`: the cytotoxicity at 10 µM is 3.59%.

Take `Cn1nc(C2CCCN(Cc3ccccc3)C2)c2nccnc21` (configuration not stated): the cytotoxicity at 10 µM was -9.05%.

With `COCC(=O)NCc1cc(=O)n2c(n1)CN(CC1CC1)CCC2`, the cytotoxicity at 10 µM was -88.5%.

Take `CCc1ccccc1CN1CCn2nc(CNC(C)=O)cc2C1`: the cytotoxicity at 10 µM is 5.18%.

Turning to `CC(=O)N[C@@H]1CN(Cc2nc3ccccc3[nH]2)C[C@H]1c1ccc(C)o1`, the cytotoxicity at 10 µM amounted to 2.75%.

Turning to `Cc1ccccc1CN1CCCN(S(=O)(=O)N(C)C2CCCCC2)CC1`, the cytotoxicity at 10 µM turned out to be 11.5%.

With `CN(Cc1ccncn1)c1nccc(CCC(F)(F)F)n1`, the cytotoxicity at 10 µM was found to be 11.2%.

As for `O=C(c1ccc(SC(F)F)cc1)N1CCOCC1c1ncon1` (configuration not stated), the cytotoxicity at 10 µM was 4.79%.

Consider `Cc1cc(C(F)(F)F)nc(C2CCN(C(=O)CO)CC2)n1`, for which the cytotoxicity at 10 µM is -2.14%.

Turning to `COc1ccc(NC(=O)CN2CCS(=O)(=O)CC2)cn1`, the cytotoxicity at 10 µM amounted to 11.8%.

For `O=C(c1ccoc1)N1CCO[C@]2(CCC[C@H]2COCc2cccnc2)C1`, the cytotoxicity at 10 µM is 4.58%.

For `O=C1OCCC1N1CCN(c2ccc(O)cc2)CC1` (configuration not stated), the cytotoxicity at 10 µM is -1.29%.

For the molecule `N#Cc1cccc(OCC(=O)N(Cc2ccncc2)C2CC2)c1`, the cytotoxicity at 10 µM was -44.2%.

Turning to `Cn1cnc2c1C(COCC1CCOCC1)CN(C1CCOCC1)C2` (configuration not stated), the cytotoxicity at 10 µM was -4.22%.

With `Cc1cnn(CC2CN(Cc3ccccn3)CCO2)c1` (configuration not stated), the cytotoxicity at 10 µM was -2.84%.

On to `O=C(Cc1ccc(F)cc1)N1CCCCC1c1ccn2ccnc2n1` (configuration not stated), for which the cytotoxicity at 10 µM was -0.722%.

In the case of `COC(=O)C(CCSC)NC(=O)Cc1c(C)nn(-c2ccccc2)c1C` (configuration not stated), the cytotoxicity at 10 µM was -4.31%.

On to `Nc1nccnc1C(=O)N(Cc1ccco1)CC1CCCO1` (configuration not stated), for which the cytotoxicity at 10 µM stood at 8.13%.

With `COCCNC(=O)C1(c2ccc(C)c(OC)c2)CCCC1`, the cytotoxicity at 10 µM was -3.21%.

Regarding `Cc1nc(NC(C)C)nc2c1CN(Cc1nccn1C)CC2`, the cytotoxicity at 10 µM turned out to be 8.13%.

`COCCN1CCC2(CCCN(c3ncc(F)cn3)C2)C1` (configuration not stated): the cytotoxicity at 10 µM was 4.71%.

In the case of `CN(C)C(=O)Cc1nc(CN2CCCC2Cn2cccn2)cs1` (configuration not stated), the cytotoxicity at 10 µM came to 4.79%.

With `Cc1nc(C2CCCN(C(=O)c3cccc4c3OCO4)C2)no1` (configuration not stated), the cytotoxicity at 10 µM stood at 3.39%.

For the molecule `O=C(c1cc(Cl)c2c(c1)OCCO2)N1CCCC(n2cncn2)C1` (configuration not stated), the cytotoxicity at 10 µM was found to be 1.56%.

In the case of `CCc1nc(CN2CCCC2C(=O)NC2CC2)cs1` (configuration not stated), the cytotoxicity at 10 µM is -4.63%.

Regarding `CN(CC(=O)NCC(F)(F)F)C(=O)c1ccc(=O)[nH]c1`, the cytotoxicity at 10 µM was -4.39%.

With `Cc1cc(C)c2ncn(CCOCCO)c(=O)c2c1`, the cytotoxicity at 10 µM worked out at 8.17%.

In the case of `Cc1csc(CNc2nc3c(s2)c(C)nn3C)n1`, the cytotoxicity at 10 µM is -109%.

For the molecule `CNc1ccnc(N2CCCC(C(=O)c3ccccn3)C2)n1` (configuration not stated), the cytotoxicity at 10 µM was -12.1%.

Turning to `CS(=O)(=O)NC1CCN(C(=O)c2[nH]c3ccc(Cl)cc3c2Cl)CC1`, the cytotoxicity at 10 µM was determined as 16.3%.

For the molecule `CC(Oc1ccccc1C#N)C(=O)NC1CC1` (configuration not stated), the cytotoxicity at 10 µM was 6.21%.

Consider `CC(=O)c1ccc(OCC(=O)NS(=O)(=O)c2cccnc2)cc1`, for which the cytotoxicity at 10 µM is -18%.

Consider `CCC(C)Oc1cc(C(=O)Nc2nc(C)ns2)ccn1` (configuration not stated), for which the cytotoxicity at 10 µM is -1.02%.

On to `Cc1ccc(CN2C[C@@H](C(=O)O)[C@H](c3cccnc3)C2)s1`, for which the cytotoxicity at 10 µM came out at 4.17%.

Take `Cc1ccc(C(=O)NC2CCN(C)CC2)cc1N(C)S(C)(=O)=O`: the cytotoxicity at 10 µM is -0.853%.

`CN(C)c1cc(C2CCCN(S(=O)(=O)c3cn(C)cn3)C2)ccn1` (configuration not stated): the cytotoxicity at 10 µM is -14.4%.

Turning to `CCn1nc(C)c(CNC(=O)c2nnc3ccc(Cl)cc3n2)c1C`, the cytotoxicity at 10 µM stood at 8.1%.

In the case of `O=C(CN1CCOC(Cn2cccn2)C1)Nc1nncs1` (configuration not stated), the cytotoxicity at 10 µM was determined as 4.79%.
